ChEMBL document CHEMBL3091455, “Dimethylaminopyridine derivatives of lupane triterpenoids cause mitochondrial disruption and induce the permeability transition” (Bioorg Med Chem, 2013)
The source made the active and inactive calls. No cut-off for these calls is given here.

Experiments:
Rattus norvegicus [1] = species: Rattus norvegicus; assay: Effect on electron transport protein complex 2 in Wistar-Han rat liver mitochondria using succinate as substrate assessed as mitochondrial transmembrane electric potential at 3 ug/mg relative to control
Rattus norvegicus [2] = species: Rattus norvegicus; assay: Effect on electron transport protein complex 1 in Wistar-Han rat liver mitochondria using glutamate/malate as substrate assessed as ADP-induced depolarization at 6 ug/mg relative to control
Rattus norvegicus [3] = species: Rattus norvegicus; assay: Effect on electron transport protein complex 1 in Wistar-Han rat liver mitochondria using glutamate/malate as substrate assessed as mitochondrial transmembrane electric potential at 6 ug/mg relative to control
MCF7 = assay: Induction of mitochondrial depolarization in human estrogen-sensitive MCF7 cells at 1 ug/ml after 48 hrs by MitoTracker Red staining; format: functional, cell-based
In short: (§1)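 Cells grown in DMEM with 10% FBS at 37 °C, 5% CO₂, seeded on coverslips, attached 24 h. Then 1 µg/ml compound for 48 h. MitoTracker Red CMXRos 7.3 nM added for the final 30 min. Cells fixed in cold methanol at −20 °C overnight and imaged by epifluorescence with a 63× objective. Three independent experiments.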

Rattus norvegicus [4] = species: Rattus norvegicus; assay: Effect on electron transport protein complex 1 in Wistar-Han rat liver mitochondria using glutamate/malate as substrate assessed as ADP-induced depolarization at 3 ug/mg relative to control
Rattus norvegicus [5] = species: Rattus norvegicus; assay: Effect on calcium-induced mitochondrial swelling in Wistar-Han rat liver mitochondria assessed as mitochondrial transmembrane electric potential after 2 mins; format: functional
In short: (§2)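 TPP⁺ electrode, 30 °C, 1 mg rat liver mitochondria in 1 ml 200 mM sucrose, 10 mM Tris-MOPS pH 7.2, 10 µM EGTA, 1 mM KH₂PO₄, 3 µM rotenone, 3 µM TPP⁺. Compound incubated with mitochondria 2 min (legend), then 5 mM succinate. Calcium 30–60 nmol pulses, depending on preparation. Controls: 1 µM cyclosporin A pre-incubated; FCCP.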

BJ = assay: Induction of mitochondrial depolarization in human BJ cells at 1 ug/ml after 48 hrs by MitoTracker Red staining; format: cell-based
In short: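 BJ normal human fibroblasts grown as monolayers in DMEM with 10% FBS, 37 °C, 5% CO2. Seeded on glass coverslips, attached 24 h, then exposed to compound (1 µg/ml) for 48 h. MitoTracker Red CMXRos (7.3 nM) added 30 min before end at 37 °C in dark. Methanol-fixed at -20 °C overnight, imaged by epifluorescence (63× objective). Three independent experiments.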

Rattus norvegicus [6] = species: Rattus norvegicus; assay: Effect on electron transport protein complex 1 in Wistar-Han rat liver mitochondria using glutamate/malate as substrate assessed as mitochondrial transmembrane electric potential at 3 ug/mg relative to control
Rattus norvegicus [7] = species: Rattus norvegicus; assay: Effect on electron transport protein complex 2 in Wistar-Han rat liver mitochondria using succinate as substrate assessed as phosphorylative lag phase at 3 ug/mg relative to control
In short: (§3)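 Membrane potential recorded by TPP⁺ electrode, 1 mg rat liver mitochondria, 30 °C, pH 7.2 sucrose/KCl medium with 3 μM TPP⁺. Compound (3 or 6 µg/mg protein) given 1 min before glutamate/malate (5/2.5 mM) or succinate (5 mM) + 3 µM rotenone. Lag phase follows the ADP pulse (125 nmol/mg protein).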

Rattus norvegicus [8] = species: Rattus norvegicus; assay: Effect on electron transport protein complex 2 in Wistar-Han rat liver mitochondria using succinate as substrate assessed as ADP-induced depolarization at 6 ug/mg relative to control
Rattus norvegicus [9] = species: Rattus norvegicus; assay: Inhibition of electron transport protein complex 1/2 in Wistar-Han rat liver mitochondria using glutamate/malate and succinate as substrate assessed as decrease of respiratory control ratio at 6 ug/mg
In short: (§4)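 Compound (3 or 6 µg/mg protein) preincubated 1 min, then 10 mM glutamate/5 mM malate or 5 mM succinate + 3 µM rotenone. ADP 187.5 nmol/mg protein; oligomycin 1 µg; FCCP 1 µM. RCR = state 3/state 4; ADP/O per Chance and Williams. Expressed as % control, means ± SEM, three preparations.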

Rattus norvegicus [10] = species: Rattus norvegicus; assay: Effect on electron transport protein complex 2 in Wistar-Han rat liver mitochondria using succinate as substrate assessed as ADP-induced depolarization at 3 ug/mg relative to control
Rattus norvegicus [11] = species: Rattus norvegicus; assay: Effect on electron transport protein complex 1 in Wistar-Han rat liver mitochondria using glutamate/malate as substrate assessed as phosphorylative lag phase at 6 ug/mg relative to control; in short: as §3
Rattus norvegicus [12] = species: Rattus norvegicus; assay: Inhibition of electron transport protein complex 1/2 in Wistar-Han rat liver mitochondria using glutamate/malate and succinate as substrate assessed as increase of state 3 and 4 mitochondrial oxygen consumption at 3 to 6 ug/mg; in short: as §4
Rattus norvegicus [13] = species: Rattus norvegicus; assay: Increase of calcium-induced mitochondrial permeability transition in Wistar-Han rat liver mitochondria assessed as mitochondrial transmembrane electric potential after 2 mins; format: functional; in short: as §2
Rattus norvegicus [14] = species: Rattus norvegicus; assay: Effect on electron transport protein complex 2 in Wistar-Han rat liver mitochondria using succinate as substrate assessed as phosphorylative lag phase at 6 ug/mg relative to control; in short: as §3
Hs-578T = assay: Induction of mitochondrial depolarization in human estrogen-insensitive Hs578T cells at 1 ug/ml after 48 hrs by MitoTracker Red staining; format: functional, cell-based; in short: as §1
Rattus norvegicus [15] = species: Rattus norvegicus; assay: Effect on electron transport protein complex 1 in Wistar-Han rat liver mitochondria using glutamate/malate as substrate assessed as phosphorylative lag phase at 3 ug/mg relative to control; in short: as §3
Rattus norvegicus [16] = species: Rattus norvegicus; assay: Effect on electron transport protein complex 2 in Wistar-Han rat liver mitochondria using succinate as substrate assessed as mitochondrial transmembrane electric potential at 6 ug/mg relative to control
Rattus norvegicus [17] = species: Rattus norvegicus; assay: Inhibition of electron transport protein complex 1/2 in Wistar-Han rat liver mitochondria using glutamate/malate and succinate as substrate assessed as decrease of FCCP-induced respiration at 3 to 6 ug/mg; in short: as §4
Rattus norvegicus [18] = species: Rattus norvegicus; assay: Inhibition of electron transport protein complex 1/2 in Wistar-Han rat liver mitochondria using glutamate/malate and succinate as substrate assessed as increase of passive flux of protons through mitochondrial inner membrane at 3 to 6 ug/mg
Rattus norvegicus [19] = species: Rattus norvegicus; assay: Inhibition of electron transport protein complex 1/2 in Wistar-Han rat liver mitochondria using glutamate/malate and succinate as substrate assessed as decrease of ADP/O ratio at 3 to 6 ug/mg; in short: as §4

## C=C(C[n+]1ccc(N(C)C)cc1)[C@@H]1CC[C@]2(COC(=O)C[n+]3ccc(N(C)C)cc3)CC[C@]3(C)[C@H](CC[C@@H]4[C@@]5(C)CC[C@H](OC(=O)C[n+]6ccc(N(C)C)cc6)C(C)(C)[C@@H]5CC[C@]43C)[C@@H]12.[Br-].[Br-].[Br-]
Rattus norvegicus [1]
  Activity: 232 mV
Rattus norvegicus [2]
  Activity: 14.6%
Rattus norvegicus [3]
  Activity: 226 mV
MCF7
  Activity: Active
Rattus norvegicus [4]
  Activity: 18.5%
Rattus norvegicus [5]
  Activity: inactive
BJ
  Activity: Toxic
Rattus norvegicus [6]
  Activity: 225 mV
Rattus norvegicus [7]
  Activity: 36%
Rattus norvegicus [8]
  Activity: 27.8%
Rattus norvegicus [9]
  inhibition: Active
Rattus norvegicus [10]
  Activity: 30.3%
Rattus norvegicus [11]
  Activity: 46.5%
Rattus norvegicus [12]
  inhibition: inactive
Rattus norvegicus [13]
  Activity: Active
Rattus norvegicus [14]
  Activity: 45.5%
Hs-578T
  Activity: Active
Rattus norvegicus [15]
  Activity: 42.8%
Rattus norvegicus [16]
  Activity: 228 mV

## C=C(C)[C@@H]1CC[C@]2(COC(=O)C[n+]3ccc(N(C)C)cc3)CC[C@]3(C)[C@H](CC[C@@H]4[C@@]5(C)CC[C@H](OC(=O)C[n+]6ccc(N(C)C)cc6)C(C)(C)[C@@H]5CC[C@]43C)[C@@H]12.[Br-].[Br-]
Rattus norvegicus [1]
  Activity: 232 mV
Rattus norvegicus [2]
  Activity: 20.3%
Rattus norvegicus [3]
  Activity: 225 mV
MCF7
  Activity: Active
Rattus norvegicus [4]
  Activity: 23.4%
Rattus norvegicus [5]
  Activity: inactive
BJ
  Activity: Toxic
Rattus norvegicus [17]
  inhibition: Active
Rattus norvegicus [6]
  Activity: 225 mV
Rattus norvegicus [18]
  inhibition: Active
Rattus norvegicus [7]
  Activity: 38.3%
Rattus norvegicus [8]
  Activity: 27.7%
Rattus norvegicus [10]
  Activity: 30.6%
Rattus norvegicus [11]
  Activity: 46%
Rattus norvegicus [13]
  Activity: Active
Rattus norvegicus [14]
  Activity: 40%
Hs-578T
  Activity: Active
Rattus norvegicus [15]
  Activity: 36.8%
Rattus norvegicus [16]
  Activity: 229 mV

## C=C(C[n+]1ccc(N(C)C)cc1)[C@@H]1CC[C@]2(C(=O)O)CC[C@]3(C)[C@H](CC[C@@H]4[C@@]5(C)CC[C@H](O)C(C)(C)[C@@H]5CC[C@]43C)[C@@H]12.[Br-]
Rattus norvegicus [1]
  Activity: 228 mV
Rattus norvegicus [2]
  Activity: 13.5%
Rattus norvegicus [3]
  Activity: 229 mV
MCF7
  Activity: inactive
Rattus norvegicus [4]
  Activity: 19.5%
BJ
  Activity: Non-toxic
Rattus norvegicus [6]
  Activity: 229 mV
Rattus norvegicus [7]
  Activity: 40.3%
Rattus norvegicus [8]
  Activity: 13.8%
Rattus norvegicus [9]
  inhibition: Active
Rattus norvegicus [10]
  Activity: 22.4%
Rattus norvegicus [11]
  Activity: 63.3%
Rattus norvegicus [12]
  inhibition: inactive
Rattus norvegicus [14]
  Activity: 57%
Hs-578T
  Activity: inactive
Rattus norvegicus [15]
  Activity: 51%
Rattus norvegicus [16]
  Activity: 228 mV

## C=C(C)[C@@H]1CC[C@]2(CO)CC[C@]3(C)[C@H](CC[C@@H]4[C@@]5(C)CC[C@H](OC(=O)C[n+]6ccc(N(C)C)cc6)C(C)(C)[C@@H]5CC[C@]43C)[C@@H]12.[Cl-]
Rattus norvegicus [1]
  Activity: 232 mV
Rattus norvegicus [2]
  Activity: 23.5%
Rattus norvegicus [3]
  Activity: 222 mV
MCF7
  Activity: Active
Rattus norvegicus [4]
  Activity: 26.5%
Rattus norvegicus [5]
  Activity: inactive
BJ
  Activity: Toxic
Rattus norvegicus [6]
  Activity: 222 mV
Rattus norvegicus [7]
  Activity: 38%
Rattus norvegicus [8]
  Activity: 29.9%
Rattus norvegicus [10]
  Activity: 36.2%
Rattus norvegicus [11]
  Activity: 45%
Rattus norvegicus [12]
  inhibition: inactive
Rattus norvegicus [13]
  Activity: Active
Rattus norvegicus [14]
  Activity: 53%
Hs-578T
  Activity: Active
Rattus norvegicus [15]
  Activity: 27.8%
Rattus norvegicus [16]
  Activity: 228 mV

## C=C(C)[C@@H]1CC[C@]2(COC(=O)C[n+]3ccc(N(C)C)cc3)CC[C@]3(C)[C@H](CC[C@@H]4[C@@]5(C)CC[C@H](O)C(C)(C)[C@@H]5CC[C@]43C)[C@@H]12
Rattus norvegicus [1]
  Activity: 226 mV
Rattus norvegicus [2]
  Activity: 22.6%
Rattus norvegicus [3]
  Activity: 225 mV
Rattus norvegicus [4]
  Activity: 22.5%
Rattus norvegicus [5]
  Activity: inactive
Rattus norvegicus [6]
  Activity: 225 mV
Rattus norvegicus [7]
  Activity: 39%
Rattus norvegicus [19]
  inhibition: Active
Rattus norvegicus [8]
  Activity: 27.8%
Rattus norvegicus [10]
  Activity: 28.5%
Rattus norvegicus [11]
  Activity: 31%
Rattus norvegicus [12]
  inhibition: Active
Rattus norvegicus [13]
  Activity: Active
Rattus norvegicus [14]
  Activity: 42%
Rattus norvegicus [15]
  Activity: 28.8%
Rattus norvegicus [16]
  Activity: 224 mV
